Data as given in ChEMBL document CHEMBL1681736, “Towards more specific O6-methylguanine-DNA methyltransferase (MGMT) inactivators” (Bioorg Med Chem, 2011).

Assays:
[1] = Solubility of the compound in phosphate buffer; type: physicochemical
Outline: (§1)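 Solubility was assessed while setting up thermal denaturation experiments with salmon sperm DNA (68% A–T base-pair content). Each buffer (phosphate, MES, Tris) was tried alone and also mixed with DMSO or ethanol.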

[2] = Solubility of the compound in Tris buffer; type: physicochemical; outline: as §1
[3] = Solubility of the compound in MES buffer; type: physicochemical; outline: as §1
[4] = target: T1, Methylated-DNA--protein-cysteine methyltransferase (Homo sapiens, UniProt P16455); assay: Inactivation of human O-6-methylguanine-DNA methyltransferase assessed as [3H]methylated protein formation by liquid scintillation counting in presence of [3H]methylated calf thymus DNA
T1 sequence (P16455 whole entry): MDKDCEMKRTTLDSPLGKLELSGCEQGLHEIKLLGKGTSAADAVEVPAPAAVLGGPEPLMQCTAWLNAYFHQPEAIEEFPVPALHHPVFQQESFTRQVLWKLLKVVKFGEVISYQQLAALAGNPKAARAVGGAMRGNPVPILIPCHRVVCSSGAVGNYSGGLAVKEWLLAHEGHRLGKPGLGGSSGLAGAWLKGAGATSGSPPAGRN

solubility [1] | solubility [2] | solubility [3] | IC50 [4] [µM] | SMILES
Insoluble | Insoluble | Insoluble | – | Nc1ccc(Oc2ccc(Nc3nc(N)nc(OCc4cc(Br)cs4)c3[N+](=O)[O-])cc2)cc1
Insoluble | Insoluble | Insoluble | – | Nc1ccc(Cc2ccc(Nc3nc(N)nc(OCc4cc(Br)cs4)c3[N+](=O)[O-])cc2)cc1
– | – | – | 0.003 | Nc1nc(OCc2cc(Br)cs2)c2[nH]cnc2n1 [LOMEGUATRIB]
Insoluble | Insoluble | Insoluble | > 600 | Nc1ccc(C(=O)c2ccc(Nc3nc(N)nc(OCc4ccccc4)c3[N+](=O)[O-])cc2)cc1
Insoluble | Insoluble | Insoluble | – | Nc1ccc(Nc2ccc(Nc3nc(N)nc(OCc4ccccc4)c3[N+](=O)[O-])cc2)cc1
Insoluble | Insoluble | Insoluble | – | Nc1ccc(Cc2ccc(Nc3nc(N)nc(OCc4ccccc4)c3[N+](=O)[O-])cc2)cc1
Insoluble | Insoluble | Insoluble | > 600 | Nc1ccc(Oc2ccc(Nc3nc(N)nc(OCc4ccccc4)c3[N+](=O)[O-])cc2)cc1
Insoluble | Insoluble | Insoluble | – | Nc1ccc(Nc2ccc(Nc3nc(N)nc(OCc4cc(Br)cs4)c3[N+](=O)[O-])cc2)cc1
Insoluble | Insoluble | Insoluble | – | Nc1ccc(C(=O)c2ccc(Nc3nc(N)nc(OCc4cc(Br)cs4)c3[N+](=O)[O-])cc2)cc1
